Measurements from different studies.
RPS6KA3 C-terminal kinase domain: Ribosomal protein S6 kinase alpha-3, C-terminal kinase domain (RPS6KA3, Homo sapiens, UniProt P51812)
RPS6KA3: Ribosomal protein S6 kinase alpha-3 (RPS6KA3, Homo sapiens, UniProt P51812)
RPS6KA3 N-terminal kinase domain: Ribosomal protein S6 kinase alpha-3, N-terminal kinase domain (RPS6KA3, Homo sapiens, UniProt P51812)

`CCCCC(=O)Nc1ccc(-c2ccc3ncn(CCC)c(=O)c3c2)cn1` gave a remaining binding of 99% (RPS6KA3 C-terminal kinase domain; binding; competition with immobilised ligand; 0.5 µM).
For `COc1ccc2oc(-c3ccc4nc(N)oc4c3)c/c(=N\c3ccccc3NC(=O)CCN)c2c1`, the remaining binding was 98% (RPS6KA3; binding; 1 µM).
`COc1ccc2[nH]c3c4[nH]c5ccc(OC)cc5c4c4c(c3c2c1)C(=O)NC4=O` has a remaining binding of 21% (RPS6KA3 N-terminal kinase domain; binding; competition with immobilised ligand; 1 µM).
`N#Cc1ccc(NC(=O)Nc2ccccc2)cc1` gave a remaining binding of 90% (RPS6KA3 N-terminal kinase domain; cell-free assay; competition with immobilised ligand; 25 µM).
With `C#Cc1cc(-c2cc(Nc3nc(N[C@@H](C)c4ccc(F)cn4)ncc3Cl)n[nH]2)ccc1C=O` the inhibition was 39.8% (RPS6KA3; enzyme activity; inhibitor; 0.2 µM).
`Cc1cc(O)c(-c2ccc([C@@H](C)CN(C)C)cc2)c2c1[nH]c(=O)c1sccc12` has an inhibition of -17.5% (RPS6KA3 C-terminal kinase domain; enzyme activity; inhibitor; 0.1 µM).
The remaining binding of `CN1CCN(C(=O)c2ccc(NC(=O)Nc3ccc(N(C)c4ccnc(Nc5ccc(CS(C)(=O)=O)cc5)n4)cc3)cc2)CC1` is reported as 86% (RPS6KA3 C-terminal kinase domain; binding; competition with immobilised ligand; 1 µM).
The activity vs control of `CC(C)S(=O)(=O)c1ccc2nccc(Nc3ccc4sc(C5CCCC5)nc4c3)c2c1` is reported as 113% (RPS6KA3; enzyme activity; inhibitor; 1 µM).
